# Assay results from different studies.
# Compare with care: the assays were run in different laboratories.
# Target: Peripheral plasma membrane protein CASK (CASK, Homo sapiens, UniProt O14936)
# One construct used (O14936 1-926): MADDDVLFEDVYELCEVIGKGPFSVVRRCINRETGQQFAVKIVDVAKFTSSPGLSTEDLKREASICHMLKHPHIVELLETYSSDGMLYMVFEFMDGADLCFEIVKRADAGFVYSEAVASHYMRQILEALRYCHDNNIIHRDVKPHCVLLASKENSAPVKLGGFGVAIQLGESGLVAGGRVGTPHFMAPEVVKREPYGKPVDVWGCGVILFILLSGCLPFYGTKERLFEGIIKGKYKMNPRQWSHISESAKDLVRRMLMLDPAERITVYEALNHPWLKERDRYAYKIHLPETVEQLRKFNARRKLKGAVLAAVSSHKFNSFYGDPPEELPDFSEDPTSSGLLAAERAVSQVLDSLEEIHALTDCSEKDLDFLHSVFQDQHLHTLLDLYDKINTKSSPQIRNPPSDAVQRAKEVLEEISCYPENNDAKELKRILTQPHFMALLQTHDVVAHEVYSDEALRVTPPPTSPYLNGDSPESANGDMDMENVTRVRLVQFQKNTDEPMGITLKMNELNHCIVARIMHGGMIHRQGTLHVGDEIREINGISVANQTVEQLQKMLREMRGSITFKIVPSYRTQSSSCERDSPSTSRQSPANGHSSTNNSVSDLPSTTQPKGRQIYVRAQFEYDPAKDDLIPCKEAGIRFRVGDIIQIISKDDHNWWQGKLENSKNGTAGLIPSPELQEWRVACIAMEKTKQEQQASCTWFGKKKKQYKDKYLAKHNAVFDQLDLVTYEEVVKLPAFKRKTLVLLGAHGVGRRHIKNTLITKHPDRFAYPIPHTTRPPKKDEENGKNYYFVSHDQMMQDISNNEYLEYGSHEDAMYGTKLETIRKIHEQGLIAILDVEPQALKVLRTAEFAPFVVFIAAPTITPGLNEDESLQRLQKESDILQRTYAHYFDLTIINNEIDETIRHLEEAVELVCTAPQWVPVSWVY
SMILES,observed,method,concentration,remaining binding [%]
COc1cnc(Nc2cccc(S(N)(=O)=O)c2)nc1N1CCN(c2ccccc2)C(=O)C1,binding,competition with immobilised ligand,1 µM,79
CCC(=N\O)/C(C)=C/c1ccc(F)cc1,cell-free assay,competition with immobilised ligand,1 µM,70
C=CC(=O)N1CCC(C(=O)NCC(=O)N2CCN(c3nc(-c4cnc(N)nc4C(F)F)nc(N4CCOCC4)n3)CC2)CC1,binding,competition with immobilised ligand,1 µM,69
C[C@@H](c1ccc(-n2cnc3c(N)ncnc32)cc1)N1CCc2nn(C)c(Cc3ccccc3)c2C1=O,binding,competition with immobilised ligand,0.1 µM,80
CC1CCCN1c1nccc(-c2cnn3ncccc23)n1 (stereo not drawn),binding,competition with immobilised ligand,1 µM,100
O=C(NCCCN1CCOCC1)c1ccc(Nc2ncc(Cl)c(-c3ccc(Cl)s3)n2)cc1,binding,competition with immobilised ligand,1 µM,98
Cc1nc(C2CCN(C(=O)c3ccc(OC(F)(F)F)cc3N)CC2)c2ncc(N3CCN(C)CC3)cc2n1,cell-free assay,competition with immobilised ligand,1 µM,87
COc1ccnn2ncc(-c3ccnc(N(C)C)n3)c12,binding,,1 µM,96
O=c1nc(-c2ccccn2)sc2ccccc12,binding,competition with immobilised ligand,1 µM,84
c1cncc(-c2cccc(Nc3nccc(NC4CCCCC4)n3)c2)c1,binding,competition with immobilised ligand,10 µM,76
O=C(NCCCN1CCOCC1)c1ccc(Nc2nccc(-c3cc4ccccc4s3)n2)cc1,binding,competition with immobilised ligand,1 µM,100
N#CC1(c2ccccn2)CCN(Cc2cc(C(=O)N3CCCC3)c(=O)n3ccccc23)CC1,cell-free assay,competition with immobilised ligand,1 µM,100
O=C(Nc1c[nH]nc1C(=O)NC1CCNCC1)c1cc(F)cc(F)c1,binding,competition with immobilised ligand,1 µM,66
N[C@@H]1CCN(c2nccc(-c3cnn4ncccc34)n2)C1,binding,,1 µM,100
O=C(O)[C@@H]1[C@@H](Cn2nnc3ccccc3c2=O)CC[C@H]1C(=O)c1ccc(OCCC2CCOCC2)cc1,cell-free assay,competition with immobilised ligand,1 µM,100
F[C@@H]1CCN(c2nccc(-c3cnn4ncccc34)n2)C1,binding,,1 µM,100
O=C(c1ccc(Nc2ncc(Cl)c(-c3ccc(Cl)s3)n2)cc1)N1CCC(N2CCCC2)CC1,binding,competition with immobilised ligand,1 µM,87
C[C@@H]1CCN(c2nccc(-c3cnn4ncccc34)n2)C1,binding,,1 µM,84
CCCCN(CCCC)C(=O)CN1C[C@@H](c2cc(OC)c3c(c2)OCO3)[C@H](C(=O)O)[C@H]1CC(C)(C)CCC,cell-free assay,competition with immobilised ligand,1 µM,90.5
Nc1ncc2c(n1)-c1c([nH]c3ccc(C#CC4CC4)cc13)CCCC2,binding,competition with immobilised ligand,1 µM,88
CN(C)c1ncc(F)c(-c2cnn3ncccc23)n1,binding,competition with immobilised ligand,1 µM,79
